The source made the active and inactive calls. The rule behind the calls is not given here.
Tests used:
Mus musculus [1] = assay: Anticonvulsant activity in albino CD-1 mouse assessed as protection against subcutaneous pentylenetetrazole-induced seizure at 30 to 300 mg/kg, ip measured after 0.5 hrs; type: functional; conditions: for minimal effective dose: CD-1, 0.5 h, read-out: MED
How it was run: (§1)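 Male CD-1 mice given compound i.p. (0.5% methylcellulose suspension) at 30, 100, 300 mg/kg, four per group; pentylenetetrazole 85 mg/kg s.c. at 0.5 or 2 h. Absence of clonic convulsions (≥5 s) over 30 min observation counts as protection. Minimum active dose reported.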

Mus musculus [2] = assay: Anticonvulsant activity in albino CD-1 mouse assessed as protection against maximal electroshock-induced seizure at 30 to 300 mg/kg, ip measured after 0.5 hrs; type: functional; conditions: for minimal effective dose: CD-1, ip, read-out: MED
How it was run: (§2)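 Male CD-1 mice (16–26 g), compound suspended in 0.5% methylcellulose/water, i.p. at 30, 100, 300 mg/kg; four mice per group, each used once. Electroconvulsion by electrical stimulus 0.2 s at 50 Hz; protection scored at 0.5 and 2 h. Value is minimum dose showing activity.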

Mus musculus [3] = assay: Neurotoxicity in albino CD-1 mouse assessed as motor impairment at 30 to 300 mg/kg mg/kg, ip measured after 0.5 hrs by rotarod test; type: toxicity, organism-based; conditions: in vivo
How it was run: (§3)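 Rotarod in male CD-1 mice at 0.5 and 2 h after i.p. 30, 100 or 300 mg/kg (methylcellulose suspension); motor impairment = inability to keep balance on rod turning at 10 rpm for at least 1 min. Minimum neurotoxic dose reported.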

Mus musculus [4] = assay: Anticonvulsant activity in albino CD-1 mouse assessed as protection against subcutaneous pentylenetetrazole-induced seizure at 30 to 300 mg/kg, ip measured after 2.0 hrs; type: functional; conditions: for minimal effective dose: CD-1, 2 h, read-out: MED; how it was run: as §1
Mus musculus [5] = assay: Neurotoxicity in albino CD-1 mouse assessed as motor impairment at 30 to 300 mg/kg mg/kg, ip measured after 2 hrs by rotarod test; type: toxicity, organism-based; conditions: in vivo; how it was run: as §3
Mus musculus [6] = assay: Anticonvulsant activity in albino CD-1 mouse assessed as protection against maximal electroshock-induced seizure at 30 to 300 mg/kg, ip measured after 2.0 hrs; type: functional; conditions: for minimal effective dose: CD-1, ip, read-out: MED; how it was run: as §2
[7] = Protective index, ratio of TD50 for neurotoxicity in ip dosed albino CD-1 mouse to ED50 for anticonvulsant activity in ip dosed maximal electoshock-induced seizure albino CD-1 mouse model; type: toxicity, organism-based; conditions: in vivo, read-out: Ratio TD50/ED50
How it was run: (§4)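 Protective index computed as TD50 (rotarod) divided by ED50 (MES or scPTZ), both from probit analysis on groups of six i.p.-dosed mice.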

Mus musculus [8] = assay: Anticonvulsant activity in ip dosed albino CD-1 mouse assessed as protection against subcutaneous pentylenetetrazole-induced seizure; type: functional
How it was run: (§5)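 Quantitative work at time of peak effect previously estimated in screening; groups of six mice given various i.p. doses until ≥3 points within 10–90% seizure protection (MES or scPTZ) or minimal motor impairment on rotarod (10 rpm, failure to hold ≥1 min).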

Mus musculus [9] = assay: Anticonvulsant activity in ip dosed albino CD-1 mouse assessed as protection against subcutaneous pentylenetetrazole-induced seizure measured as time to peak effect; type: functional; how it was run: as §5
Mus musculus [10] = assay: Anticonvulsant activity in ip dosed albino CD-1 mouse assessed as protection against maximal electroshock-induced seizure; type: functional; conditions: CD-1, ip; how it was run: as §5
[11] = Neurotoxicity in ip dosed albino CD-1 mouse assessed as motor impairment by rotarod test; type: toxicity, organism-based; conditions: in vivo; how it was run: as §5
Mus musculus [12] = assay: Anticonvulsant activity in ip dosed albino CD-1 mouse assessed as protection against maximal electroshock-induced seizure measured as time to peak effect; type: functional; how it was run: as §5
Mus musculus [13] = assay: Anticonvulsant activity in ip dosed albino CD-1 mouse assessed as protection against 6 Hz current-induced seizure measured after 0.5 hrs; type: functional; conditions: CD-1, ip, read-out: MED
How it was run: (§6)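 6-Hz psychomotor test: corneal stimulation 32 mA, 0.2 ms monopolar rectangular pulses at 6 Hz for 3 s, mice restrained then released to observation cage. Protected if normal exploratory behaviour resumes within 10 s. Doses 30, 100, 300 mg/kg i.p.; read at 0.5 and 2 h; minimum active dose.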

Mus musculus [14] = assay: Anticonvulsant activity in ip dosed albino CD-1 mouse assessed as protection against 6 Hz current-induced seizure measured after 2.0 hrs; type: functional; conditions: CD-1, ip, read-out: MED; how it was run: as §6
[15] = Protective index, ratio of TD50 for neurotoxicity in ip dosed albino CD-1 mouse to ED50 for anticonvulsant activity in ip dosed subcutaneous pentylenetetrazole-induced seizure albino CD-1 mouse model; type: toxicity, organism-based; conditions: in vivo, read-out: Ratio TD50/ED50; how it was run: as §4
Rattus norvegicus = species: Rattus norvegicus; assay: Displacement of [3H]BTX from voltage-sensitive sodium channel site2 in rat cerebral cortex at 100 uM measured after 60.0 mins by scintillation counting; type: tissue-based

Row | Compound | minimal effective dose (Mus musculus [1]) [mg/kg] | MED (Mus musculus [2]) | MTC (Mus musculus [3]) | MED (Mus musculus [4]) | MTC (Mus musculus [5]) | MED (Mus musculus [6]) | MED (Mus musculus [1]) | selectivity ratio [7] | ED50 (Mus musculus [8]) [mg/kg] | Time (Mus musculus [9]) [h] | minimal effective dose (Mus musculus [2]) [mg/kg] | ED50 (Mus musculus [10]) [mg/kg] | TD50 [11] [mg/kg] | minimal effective dose (Mus musculus [6]) [mg/kg] | Time (Mus musculus [12]) [h] | minimal effective dose (Mus musculus [13]) [mg/kg] | minimal effective dose (Mus musculus [4]) [mg/kg] | minimal effective dose (Mus musculus [14]) [mg/kg] | selectivity ratio [15] | inhibition (Rattus norvegicus) [%]
1 | CC1(c2ccccc2)CC(=O)N(CC(=O)N2CCN(c3cccc(Cl)c3Cl)CC2)C1=O (stereo unspecified) | 300 | inactive | Non-toxic | inactive | Non-toxic | inactive |  |  |  |  |  |  |  |  |  |  |  |  |  | 
2 | Cc1ccccc1N1CCN(C(=O)CN2C(=O)CC(C)(c3ccccc3)C2=O)CC1 (stereo unspecified) |  | inactive | Non-toxic | inactive | Non-toxic | inactive | inactive |  |  |  |  |  |  |  |  |  |  |  |  | 
3 | O=C1NC(=O)C(c2ccccc2)(c2ccccc2)N1 [PHENYTOIN] |  |  | 100 mg/kg | inactive | 100 mg/kg |  | inactive | 5.56 | > 500 | 1 | 30 | 6.65 | 59.9 | 30 | 1 |  |  |  |  | 
4 | CC1(c2ccccc2)CC(=O)N(CC(=O)N2CCOCC2)C1=O (stereo unspecified) | 300 |  | Non-toxic |  | Non-toxic |  |  |  |  |  | 300 |  |  | 300 |  | 100 | 300 | 100 |  | 
5 | CC1(c2ccccc2)CC(=O)N(CC(=O)N2CCN(c3cccc(Cl)c3)CC2)C1=O (stereo unspecified) |  |  | Non-toxic | inactive | Non-toxic |  | inactive | > 2.32 |  | 2 | 300 | 215 | > 500 | 300 | 2 |  |  |  |  | 
6 | CC1(c2ccccc2)CC(=O)N(CC(=O)N2CCN(c3ncccn3)CC2)C1=O (stereo unspecified) |  | inactive | Non-toxic |  | Non-toxic | inactive | inactive |  |  |  |  |  |  |  |  |  | 100 |  |  | 
7 | CC1(c2ccccc2)CC(=O)N(CC(=O)N2CCN(c3ccccc3)CC2)C1=O (stereo unspecified) | 100 |  | Non-toxic |  | Non-toxic | inactive |  |  | 40.9 | 0.5 | 300 |  | > 500 |  | 0.5 |  | 300 |  | > 12.2 | 34.2
8 | Cc1cccc(N2CCN(C(=O)CN3C(=O)CC(C)(c4ccccc4)C3=O)CC2)c1 (stereo unspecified) |  |  | 300 mg/kg | inactive | 300 mg/kg |  | inactive |  |  |  | 100 |  |  | 300 |  |  |  |  |  | 
9 | CC1(c2ccccc2)CC(=O)N(CC(=O)N2CCN(c3cccc(C(F)(F)F)c3)CC2)C1=O (stereo unspecified) |  |  | Non-toxic | inactive | Non-toxic |  | inactive |  |  |  | 300 |  |  | 300 |  | 300 |  | 300 |  | 
10 | CC1(c2ccccc2)CC(=O)N(CC(=O)N2CCN(Cc3ccccc3)CC2)C1=O (stereo unspecified) | 100 | inactive | 300 mg/kg |  | 300 mg/kg | inactive |  |  | 96.5 | 0.5 |  |  | 205 |  | 0.5 |  | 300 |  | 2.12 | 
11 | CCC1(C)CC(=O)NC1=O (stereo unspecified) [ETHOSUXIMIDE] | 100 | inactive | Non-toxic |  | Non-toxic | inactive |  |  |  | 0.25 |  | > 500 |  |  | 0.25 |  | 300 |  |  | 
12 | CC1(c2ccccc2)CC(=O)N(CC(=O)N2CCN(c3ccccc3Cl)CC2)C1=O (stereo unspecified) |  | inactive | Non-toxic |  | Non-toxic | inactive | inactive |  | 120 | 2 |  |  | > 500 |  | 2 |  | 100 |  | > 4.16 | 
13 | COc1cccc(N2CCN(C(=O)CN3C(=O)CC(C)(c4ccccc4)C3=O)CC2)c1 (stereo unspecified) | 100 | inactive | Non-toxic | inactive | Non-toxic | inactive |  |  |  |  |  |  |  |  |  |  |  |  |  | 
14 | CCCC(CCC)C(=O)O [VALPROIC ACID] | 300 |  | Non-toxic | inactive | Non-toxic | inactive |  |  |  | 0.5 | 300 |  |  |  | 0.5 |  |  |  |  | 
15 | CC1(c2ccccc2)CC(=O)N(CC(=O)N2CCN(c3ccc(Cl)cc3)CC2)C1=O (stereo unspecified) | 300 | inactive | Non-toxic |  | Non-toxic | inactive |  |  |  |  |  |  |  |  |  |  | 300 |  |  | 

From ChEMBL document CHEMBL3616366, “Design, synthesis and biological activity of new amides derived from 3-methyl-3-phenyl-2,5-dioxo-pyrrolidin-1-yl-acetic acid” (Eur J Med Chem, 2015)
